We go through six compounds from paper PMC2494688 (Diabetes, 2008).

The target in assay [1] is mouse GPR40 (Mus musculus, UniProt Q76JU9). The assay is classed as cell-based. The following applies: CHO cells, in words. The method in brief:
(§1)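 GPR40 stably expressed in CHO cells carrying NFAT β-lactamase, seeded 1 day before. Test compound in DMSO, diluted in assay buffer, added as a 5× solution. Calcium signal read on FLIPR from 10 s before addition. EC50 taken from concentration–response curves.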

Assay [2] addresses human GPR40 (Homo sapiens, UniProt O14842). Type of assay: cell-based. The following applies: CHO cells, in words. The method in brief: as §1
Assay [3] has as its system islets from wild-type mice. The experiment in a line: Static GDIS assay, 1-h incubation, wild-type islets. The assay is classed as cell-based, mouse. The following applies: 200 μmol/l, 16 mmol/l glucose, n = 6. The method in brief:
(§2)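 Islets isolated by collagenase digestion and Ficoll gradient, cultured overnight in RPMI-1640 with 11 mmol/l glucose. Preincubated 30 min in KRB (0.2% BSA) with 2 mmol/l glucose. One islet/well incubated 60 min at 2 or 16 mmol/l glucose, ± 200 μmol/l oleate or palmitate or 10 μmol/l test compound; DMSO vehicle. Insulin by ultrasensitive rat insulin ELISA. Two experiments, six replicates in total. Wild-type islets also tested across a compound concentration series at 16 mmol/l glucose (three experiments).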

The test system of assay [4] is islets from GPR40−/− mice. The experiment in a line: Static GDIS assay, 1-h incubation, GPR40−/− islets. Type of assay: cell-based, mouse. The following applies: 200 μmol/l, 16 mmol/l glucose, n = 6, P > 0.05. The method in brief: as §2
Assay [5] deals with wild-type C57BL/6 mice. Briefly: IPGTT in wild-type lean mice. The assay is classed as in vivo, mouse. Particulars: 0.0025 mg/kg, positive control. The method in brief:
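Lean male C57BL/6N mice fasted 5–6 h, dosed orally with compound (1–100 mg/kg) or 0.25% methylcellulose vehicle (10 ml/kg) 60 min before 2 g/kg i.p. dextrose. Tail glucose sampled to 60 min. Percent inhibition derived from the 0–60 min AUC minus the vehicle/water group AUC. Plasma compound measured by LC-MS/MS at 60 min of IPGTT (2 h post-dose).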

Sequence of mouse GPR40 (Q76JU9 whole entry): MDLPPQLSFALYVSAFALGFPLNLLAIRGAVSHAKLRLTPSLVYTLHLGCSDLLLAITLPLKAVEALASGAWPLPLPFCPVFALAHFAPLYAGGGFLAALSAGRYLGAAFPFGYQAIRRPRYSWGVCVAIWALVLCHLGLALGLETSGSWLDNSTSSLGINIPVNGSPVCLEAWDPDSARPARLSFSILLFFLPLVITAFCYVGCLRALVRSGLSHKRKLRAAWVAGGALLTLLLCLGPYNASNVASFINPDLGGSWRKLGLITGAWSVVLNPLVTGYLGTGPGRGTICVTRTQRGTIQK
Sequence of human GPR40 (O14842 whole entry): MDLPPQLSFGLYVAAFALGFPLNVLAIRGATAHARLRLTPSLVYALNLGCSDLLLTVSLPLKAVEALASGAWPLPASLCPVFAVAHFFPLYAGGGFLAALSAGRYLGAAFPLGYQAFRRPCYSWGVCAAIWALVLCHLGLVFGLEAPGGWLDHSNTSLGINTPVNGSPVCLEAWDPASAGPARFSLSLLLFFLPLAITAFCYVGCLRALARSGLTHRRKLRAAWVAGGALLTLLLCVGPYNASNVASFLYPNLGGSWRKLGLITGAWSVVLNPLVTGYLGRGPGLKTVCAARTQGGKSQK

With `CCCC(=O)O` [butyric C4:0], in assay [1], the “Activation of mouse GPR40 receptor” value is on record as “minimal activation”. The “Activation of human GPR40 receptor” value in assay [2] is reported as “minimal activation”.

For `CCCCCCCC/C=C\CCCCCCCC(=O)O` [oleic C18:1, oleic acid], the “Promotion of glucose-dependent insulin secretion” value was 1.9 ± 0.4 fold in assay [3] and 1.2 ± 0.3 fold in assay [4].

Take `CCCCCCCCCCCCCCCC(=O)O` [palmitate, palmitic acid]: the “Promotion of glucose-dependent insulin secretion” value in assay [3] is given as 2.4 ± 0.3 fold; in assay [4], 1.8 ± 0.5 fold.

On to `CCCCC(=O)O` [pentanoic C5:0, pentanoic acid], for which, in assay [1], the “Activation of mouse GPR40 receptor” value is on record as “minimal activation”. Moreover, the “Activation of human GPR40 receptor” value in assay [2] is “minimal activation”.

Consider `CCC(=O)O` [propionic C3:0], for which the “Activation of mouse GPR40 receptor” value in assay [1] is given as “minimal activation”. Besides, the “Activation of human GPR40 receptor” value in assay [2] is given as “minimal activation”.

As to “exendin-4: glucagon-like peptide 1 mimetic, positive control”, the “Effect on glucose excursion during IPGTT” value in assay [5] is listed as “completely prevented any glucose excursion”.
